AF4-AF9 inh: inhibitors of human MLL-AF4/AF9 interaction; AlphaScreen, biotin-AF4 peptide binding to FLAG-AF9; inhibition, % at 10 µM; hit rate 0.47% among 350,000;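 active = every replicate reaching a set inhibition limit, whatever the replicate mean, cut at about 25% in these data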;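 also: 0% = plate neutral control median and 100% = total signal loss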
Target sequence (P42568 whole entry, looked up): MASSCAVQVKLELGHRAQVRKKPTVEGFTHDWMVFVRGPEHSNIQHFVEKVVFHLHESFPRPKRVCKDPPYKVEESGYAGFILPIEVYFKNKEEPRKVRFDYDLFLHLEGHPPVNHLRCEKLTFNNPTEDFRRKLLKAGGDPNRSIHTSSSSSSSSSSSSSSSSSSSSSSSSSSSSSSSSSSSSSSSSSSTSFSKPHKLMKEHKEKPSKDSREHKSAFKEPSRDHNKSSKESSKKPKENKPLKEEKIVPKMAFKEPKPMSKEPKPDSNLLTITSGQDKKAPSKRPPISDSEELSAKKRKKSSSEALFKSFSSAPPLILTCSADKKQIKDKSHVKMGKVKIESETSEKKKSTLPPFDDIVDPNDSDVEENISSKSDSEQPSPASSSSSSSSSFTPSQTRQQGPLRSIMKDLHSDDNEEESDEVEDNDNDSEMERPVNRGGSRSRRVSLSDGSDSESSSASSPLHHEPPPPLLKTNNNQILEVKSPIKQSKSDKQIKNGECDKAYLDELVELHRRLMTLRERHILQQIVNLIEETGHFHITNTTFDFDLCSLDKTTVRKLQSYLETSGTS
HIV Env fusion: HIV envelope-mediated fusion inhibition. HeLa-JRFL Env/CEM21 cell fusion, luciferase. inhibition, % at 12.3 µM. hit rate 1.1% among 360,000. AID 651610;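 active = mean replicate inhibition score of at least 50 and every replicate individually at or above 50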;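 also: 0% = plate neutral controls and 100% = maraviroc near 300 nM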
EWS-Fli inh: inhibitors of EWS/Fli oncoprotein transcriptional activity; A673 NR0B1-luciferase reporter, viability-normalised; inhibition, % at 12.6 µM; hit rate 0.67% among 350,000; AID 651661;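 active = mean inhibition of at least 50% after viability correction, with every replicate also passing that limit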;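 also: firefly luciferase signal divided by Alamar Blue viability fluorescence both relative to DMSO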
N-glyco inh: N-linked glycosylation inhibition. D54 ERlucT glycosylation luciferase reporter, 24 h; percent of 100 nM tunicamycin response. reporter increase, % at 12.5 µM. hit rate 0.23% among 360,000;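 active = mean luciferase reporter signal, scaled so untreated is 0 and the glycosylation-blocking control 100, at or above a set limit in every replicate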;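 also: luciferase carries N-glycosylation sites so blocking glycosylation raises the light; 0% = median of neutral control wells and 100% = median of 100 nM tunicamycin wells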
PAX8 reporter: PAX8 transcriptional activity inhibition. RMG-I TPO-luciferase reporter, SteadyGlo, 24 h. inhibition, % at 12.6 µM. hit rate 1.2% among 360,000. AID 652154;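 active = mean replicate inhibition at least 60% with every replicate also reaching 60%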;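 also: luciferase light reporting Pax8 driven TPO promoter activity; plate controls were median of neutral control wells for no effect and mitoxantrone controls for full effect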
FN deposition inh: fibronectin deposition inhibition; AH1F fibroblasts, Alexa488-fibronectin deposition fluorescence, overnight; inhibition, % at 12.6 µM; hit rate 0.086% among 350,000; AID 743247;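 active = mean inhibition across replicates of 30% or more, regardless of how many single replicates reach that level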;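 also: positive control wells lacked labelled fibronectin entirely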
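material = AH1F fibroblast monolayer depositing Alexa488-labelled fibronectin into matrix | amount = 10000 AH1F cells/well | buffer or medium = DMEM plus 2% serum, read in PBS | incubation = 1 h cell adhesion before compound, then overnight fibronectin incubation | detection = fluorescence at 485 nm excitation, 525 nm emission | evaluation = percent inhibition as loss of matrix-bound fibronectin fluorescence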
Starred values were filed as active, the others as inactive; i = inactive; ? = inconclusive; . = no result shown; [ ] = dose if it differs, or a comment. The list is not random: actives were taken first. Their share in the collection is about 2.5%.

SMILES	AF4-AF9 inh	HIV Env fusion	EWS-Fli inh	N-glyco inh	PAX8 reporter	FN deposition inh
COc1ccc(NC(=O)c2cc(-c3cccs3)on2)c(OC)c1	34*	15	3	4	5	3
C[C@@H]1CCCCO[C@H](CN(C)S(C)(=O)=O)[C@H](C)CN([C@@H](C)CO)C(=O)c2cc(NC(=O)Nc3ccc(F)cc3)ccc2O1	.	-7[16.7 µM]	-4	.	13	.
COC(=O)c1ccc([C@@H]2C=C(C(=O)N3CCN(Cc4ccc5c(c4)OCO5)CC3)O[C@H](OCc3ccc(CO)cc3)C2)cc1	2	4[16.7 µM]	11	.	.	.
O=C(Nc1ccc2nc3n(c(=O)c2c1)CCCCC3)c1c(F)ccc([N+](=O)[O-])c1F	4	15	.	-25	72*	17
COc1ccc(-c2nc3ccccc3s2)cc1O	.	-57	.	-22	74*	-2
COc1cc(CN2CCc3ccccc3C2)cc([N+](=O)[O-])c1O	2	-6	15	3	-12	0
Nc1ccc2c(c1)Cc1cc(N)c(Cl)cc1-2	19	-8	-5	-6	-97	-2
CN(C)c1ccc(/C=C/c2ccc3c4ccccc4ccc3[n+]2-c2ccccc2)cc1	94*	-47	62*	?	103*	27
COc1ccccc1NC(=O)N[C@H]1CC[C@@H](CC(=O)N[C@H](C)c2ccccc2)O[C@H]1CO	-1	9[16.7 µM]	-2	.	6	-2
CCCNC(=O)C[C@H]1CC[C@H]2[C@@H](COC[C@@H](O)CN2Cc2cccc(F)c2)O1	0	.	3	.	10	-3
CCCNC(=O)[C@@H]1N[C@@H]2c3ccc(C4=CCCCC4)c(=O)n3C[C@@H]2[C@H]1CO	1	.	-1	.	.	.
CO[C@H]1CN(C)C(=O)c2cc(NC(=O)CC(F)(F)F)ccc2OC[C@@H](C)N(C(C)=O)C[C@H]1C	-2	.	.	.	-8	0
CCOC(=O)N1CCN(S(=O)(=O)c2ccc(C(=O)N(CCN(C)C)c3nc4c(C)cccc4s3)cc2)CC1	2	-2	-2	0	-5	-1
O=S(=O)(CCN1C=CC(C(F)(F)F)=NCC1)c1ccc(Cl)cc1Cl	44*	11	-2	0	-59	3
CCCN(C)C[C@H]1Oc2ncc(C#CCN(C)C)cc2C(=O)N([C@@H](C)CO)C[C@@H]1C	9	2[16.7 µM]	5	.	.	.
COc1cccc(NC(=O)N[C@H]2CC[C@@H](CC(=O)NCc3ccccn3)O[C@H]2CO)c1	4	-5[16.7 µM]	-5	.	-3	1
O=C(CNC(=S)N(Cc1ccccc1F)C1CCCCC1)NCC1CCCO1 (stereo not given)	-4	?	-5	-3	65*	6
CC1CCCN(C2=C(NS(=O)(=O)c3ccc(Br)cc3)C(=O)c3ccccc3C2=O)C1 (stereo not given)	-8	-1	-14	7	2	0
COc1cc(-c2coc3c(C(=O)NCc4ccc(OC)c(OC)c4)cccc23)ccc1O	0	-5	27	91*	19	14
CN1CCN(C(=O)C[C@H]2C[C@@H]3c4cc(NS(C)(=O)=O)ccc4O[C@@H]3[C@H](CO)O2)CC1	-2	64*[16.7 µM]	0	.	-12	8
CC(=O)Nc1ccc(S(=O)(=O)N2CCC(C(=O)c3ccc(Cl)cc3)CC2)cc1	4	56*	32	-4	18	-1
COc1cccc(-c2cc(NC=O)c3ncc(-c4ccc(OC)c(OC)c4)n3c2)c1	-2	-181	26	15	17	24
C[C@@H]1CN([C@@H](C)CO)C(=O)c2cccc(NC(=O)C3CCCCC3)c2O[C@@H]1CN(C)Cc1ccncc1	-2	.	2	.	0	.
COc1ccc(C(=O)N/N=C/c2ccc(OC)c(CN3CCN(c4ccc(F)cc4)CC3)c2)cc1	-1	.	-3	-2	144*	8
COc1ccc(C(=O)Nc2cccc(/C=C/c3nc4ccccc4c(=O)[nH]3)c2)cc1	-1	39	8	-11	64*	17
SMILES	AF4-AF9 inh	HIV Env fusion	EWS-Fli inh	N-glyco inh	PAX8 reporter	FN deposition inh
COC(=O)[C@H]1[C@@H](O)[C@@]2(O)c3c(OC)cc(OC)cc3O[C@@]2(c2ccc(OC)cc2)[C@@H]1c1ccc(F)cc1	1	27	39	.	98*	4
C[C@@H]1CCCCO[C@H](CN(C)Cc2ccc(C(F)(F)F)cc2)[C@H](C)CN([C@H](C)CO)C(=O)c2cc(NC(=O)Cc3ccccc3)ccc2O1	.	57*[16.7 µM]	16	.	83*	4
C[C@H]1CCCCO[C@H](CN(C)Cc2ccc(C(F)(F)F)cc2)[C@@H](C)CN([C@@H](C)CO)C(=O)c2cc(NS(=O)(=O)c3ccccc3)ccc2O1	0	-36[16.7 µM]	15	.	65*	-6
C[C@@H]1CN([C@@H](C)CO)C(=O)c2cccc(NS(=O)(=O)c3ccc(F)cc3)c2O[C@H]1CN(C)Cc1ccc(-c2ccccc2)cc1	2	28[16.7 µM]	38	.	78*	13
CS(=O)(=O)Nc1ccc2c(c1)[C@@H]1C[C@@H](CC(=O)N3CCc4ccccc4C3)O[C@H](CO)[C@@H]1O2	0	63*[16.7 µM]	-5	.	-9	.
Cc1nn(C)c(C)c1/C=C/C(=O)O	0	-16	5	-1	-2	22
COc1ccccc1NC(=O)N[C@@H]1C=C[C@H](CC(=O)N[C@H](C)c2ccccc2)O[C@H]1CO	0	95*[16.7 µM]	2	.	-14	-5
CC(C)NC(=O)N(C)C[C@@H]1Oc2ccc(NC(=O)Nc3ccc(F)cc3)cc2C(=O)N([C@H](C)CO)C[C@@H]1C	-1	.	-3	.	-2	.
CCOC(=O)c1sc(N(Cc2ccccc2)C(=O)CCl)nc1C	0	5	57*	-2	-52	3
CCc1ccc(-c2nnn(CCC(=O)OC)n2)cc1	.	65*	.	0	-24	-14
COc1ccc(CN(C)C[C@H]2OCCCC[C@@H](C)Oc3ccc(NS(=O)(=O)c4ccc(F)cc4)cc3C(=O)N([C@H](C)CO)C[C@H]2C)cc1	9	9[16.7 µM]	10	.	-7	-13
O=C(NCC[C@H]1CC[C@H](NC(=O)C2CCCC2)[C@@H](CO)O1)c1cc(Cl)cc(Cl)c1	-4	-1[16.7 µM]	19	.	23	.
O=C(Nc1ccc(F)cc1)C1CCCN1S(=O)(=O)c1ccc(Br)cc1 (stereo not given)	-1	81*	-1	-1	9	.
Cc1cc(O)c(C(C)C)cc1NC(=O)c1ccccc1Cl	5	.	-12	2	70*	3
C[C@H]1CN([C@@H](C)CO)C(=O)c2cc(Br)cnc2O[C@H]1CN(C)C(=O)Nc1ccc(F)cc1	-1	-2[16.7 µM]	0	.	4	-4
Cc1ccccc1-c1ccc2c(c1)O[C@H](CN(C)Cc1ccncc1)[C@H](C)CN([C@H](C)CO)S2(=O)=O	6	12[16.7 µM]	18	.	.	.
COc1cc(OC)nc(Nc2nc(C(N)CCc3ccccc3)cs2)n1 (stereo not given)	6	52	1	1	9	8
O=C(CCl)N1c2ccccc2SCC1c1ccccc1 (stereo not given)	2	0	61*	9	14	-3
COC(=O)CSc1nnc(COc2cccc3ccccc23)o1	0	7	13	2	9	-1
CCCC(=O)NC1CCc2cc(OC)c(OC)c(OC)c2-c2ccc(OC)c(=O)cc21 (stereo not given)	-7	-170	24	8	78*	4

Screening results (PubChem)
